Reference: ChEMBL document CHEMBL2375244 (J Med Chem, 2013)

Tests used:
[1] = Cytotoxicity against human MDA-MB-436 cells after 72 hrs by resazurin/resorufin-based fluorescence assay; format: functional, cell-based; settings: MDA-MB-436, 72 h
A673 = assay: Induction of apoptosis in human A673 cells assessed as caspase-3 activation at 0.05 uM to 5 uM after 24 hrs by luminescence assay relative to control; format: functional
Summary of the method: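 Caspase-3/7 activation measured with a Caspase-Glo 3/7 luminescent assay. Cells were plated as for the high-throughput viability assay and exposed for 24 h to serial dilutions. EC50 was obtained from the dose-response.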

SK-BR-3 = assay: Cytotoxicity against human SK-BR-3 cells after 72 hrs by resazurin/resorufin-based fluorescence assay; format: functional, cell-based; settings: SK-BR-3, 72 h
Summary of the method: (§1)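 CellTiter-Blue viability: 1200 cells per well seeded, incubated overnight at 37 °C, 5% CO₂; drugs serially diluted 2:3 in medium, four replicate wells per concentration plus four diluent-only control wells; 72 h exposure; resazurin reduction to resorufin read by fluorescence (579 nm ex/584 nm em). IC50 is the average of three data sets, each using nine concentrations between 0.004 μM and 12.5 μM.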

NCI-H929 = assay: Induction of apoptosis in human NCI-H929 cells assessed as increase in cleaved caspase-3 level at 0.005 uM after 24 hrs by FACS flow cytometric analysis relative to control; format: functional
Summary of the method: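 Active caspase-3 was detected with a FITC-labelled monoclonal antibody by flow cytometry, and the percentage of cells with raised cleaved caspase-3 is reported. Triplicate experiments.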

BT-549 = assay: Cytotoxicity against human BT549 cells after 72 hrs by resazurin/resorufin-based fluorescence assay; format: functional, cell-based; settings: BT-549, 72 h; summary of the method: as §1
MDA-MB-231 = assay: Cytotoxicity against human MDA-MB-231 cells after 72 hrs by resazurin/resorufin-based fluorescence assay; format: functional, cell-based; settings: MDA-MB-231, 72 h
MDA-MB-468 = assay: Cytotoxicity against human MDA-MB-468 cells after 72 hrs by MTT assay; format: functional, cell-based; settings: MDA-MB-468, 72 h
Summary of the method: (§2)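 Cells kept in RPMI or DMEM with 10% FBS at 37 °C, 5% CO₂ and allowed to attach overnight; 72 h with increasing inhibitor concentrations; then 1 mg/mL MTT for 3 h, DMSO solubilisation, OD read at 540 nm. Testis lines had culture conditions adapted to them. Dose-response in triplicate, 9 concentrations between 0.02 and 100 μM, averaged.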

[2] = Cytotoxicity against mouse GC-2 cells after 72 hrs by MTT assay; format: functional, cell-based; settings: GC-2, 72 h; summary of the method: as §2
[3] = Cytotoxicity against mouse TM4 cells after 72 hrs by MTT assay; format: functional, cell-based; settings: TM4, 72 h; summary of the method: as §2
CDK2/Cyclin A2 [4] = target: T1, CDK2/Cyclin A2 (Homo sapiens, UniProt P24941); assay: Inhibition of human CDK2/Cyclin A2 using PKTPKKAKKL as substrate by P33-radiolabeled assay; format: protein-complex assay
Summary of the method: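 Radiometric (P33) kinase assay run by a contract lab on CDK–cyclin complexes. Inhibitor tested in duplicate at 0.05 nM to 1000 nM with ATP at 10 μM. […] For the in-house assays, IC50 was obtained by Hill-equation fitting.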

[5] = Cytotoxicity against mouse GC-1 cells after 72 hrs by MTT assay; format: functional, cell-based; settings: GC-1, 72 h; summary of the method: as §2
CDK2/Cyclin A2 [6] = target: T1, CDK2/Cyclin A2; assay: Inhibition of human CDK2/Cyclin A2 using PKTPKKAKKL as substrate by fluorescence assay; format: protein-complex assay

Row | IC50 (CDK2/Cyclin A2 [4]) | IC50 (CDK2/Cyclin A2 [6]) | SMILES | IC50 [1] | Activity (A673) | IC50 (SK-BR-3) | Activity (NCI-H929) | IC50 (BT-549) | IC50 (MDA-MB-231) | IC50 (MDA-MB-468) | IC50 [2] | IC50 [3] | IC50 [5]
1 |  |  | CCc1cnn2c(NCc3ccc[n+]([O-])c3)cc(N3CCCC[C@H]3CCO)nc12 [DINACICLIB] | < 5 nM | 280% | < 5 nM | 63% | > 10 µM | < 5 nM |  |  |  | 
2 | 0.9 nM | 20 nM | Nc1nc(Nc2ccc(S(N)(=O)=O)cc2)sc1C(=O)c1cccnc1 |  |  |  |  |  |  | 2800 nM | > 30 µM | 13 µM | 20 µM
